According to ChEMBL document CHEMBL6071141, “In vitro and in vivo evaluation of Bombesin-MMAE conjugates for targeted tumour therapy” (Eur J Med Chem, 2024):
Numbered stars: 1 amine (or outer) side, 2 acyl side, 3 side chain; on linkers, the order of the positions; unused ones are H or OH. Bridge positions count the residues as written; N and C are the ends. Square brackets hold non-standard residues; d marks the D form. Peptide text beside a SMILES is read from it. I, II: the chains in the order shown. * marks the point of attachment. Hexanoyl(6-succinimido-3yl) = O=C1CC([*:1])C(=O)N1CCCCCC(=O)[*:2]; Trp(3a,7a-dihydro) = N[C@@H](CC1=CNC2C=CC=CC12)C(=O)O; Dolaproine = CO[C@@H]([C@@H]1CCCN1)[C@@H](C)C(=O)O; Dil = CC[C@H](C)[C@H](NC)[C@@H](CC(=O)O)OC; Sta = CC(C)C[C@H](N)[C@@H](O)CC(=O)O; PABC = O=C(OCc1ccc(N[*:1])cc1)[*:2]; X3 = C[C@@H](N*)[C@@H](O)c1ccccc1; Cit = NC(=O)NCCC[C@H](N)C(=O)O; PEG4 = NCCOCCOCCOCCOCCC(=O)O; NMeV = CN[C@H](C(=O)O)C(C)C; Nle = CCCC[C@H](N)C(=O)O; βAla = NCCC(=O)O

Legend:
[1] = Displacement of 125 I- [Tyr4] from bombesin receptor 1 (unknown origin) assessed as inhibition by radioligand competitive binding assay; set-up: species or system Homo sapiens
[2] = biological target: T1, Bombesin receptor subtype-3 (Homo sapiens, UniProt P32247); experiment: Displacement of 125 I- [Tyr4] from bombesin receptor 3 (unknown origin) assessed as inhibition by radioligand competitive binding assay
T1 sequence (P32247 whole entry): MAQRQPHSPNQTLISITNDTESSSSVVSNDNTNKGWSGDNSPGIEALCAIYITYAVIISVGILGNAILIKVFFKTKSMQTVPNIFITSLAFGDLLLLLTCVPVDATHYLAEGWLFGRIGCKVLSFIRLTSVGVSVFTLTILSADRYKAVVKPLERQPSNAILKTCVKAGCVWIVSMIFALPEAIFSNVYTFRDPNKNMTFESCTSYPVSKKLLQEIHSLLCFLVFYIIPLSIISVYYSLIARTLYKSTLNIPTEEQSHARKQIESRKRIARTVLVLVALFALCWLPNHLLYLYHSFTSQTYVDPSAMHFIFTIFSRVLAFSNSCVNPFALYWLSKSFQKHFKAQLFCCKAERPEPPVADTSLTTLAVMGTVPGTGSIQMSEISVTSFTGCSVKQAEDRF

[3] = biological target: T2, Gastrin-releasing peptide receptor (Homo sapiens, UniProt P30550); experiment: Displacement of 125 I- [Tyr4] from bombesin receptor 2 in human PC-3 cells assessed as inhibition by radioligand displacement assay; type: cell-based
T2 sequence (P30550 whole entry): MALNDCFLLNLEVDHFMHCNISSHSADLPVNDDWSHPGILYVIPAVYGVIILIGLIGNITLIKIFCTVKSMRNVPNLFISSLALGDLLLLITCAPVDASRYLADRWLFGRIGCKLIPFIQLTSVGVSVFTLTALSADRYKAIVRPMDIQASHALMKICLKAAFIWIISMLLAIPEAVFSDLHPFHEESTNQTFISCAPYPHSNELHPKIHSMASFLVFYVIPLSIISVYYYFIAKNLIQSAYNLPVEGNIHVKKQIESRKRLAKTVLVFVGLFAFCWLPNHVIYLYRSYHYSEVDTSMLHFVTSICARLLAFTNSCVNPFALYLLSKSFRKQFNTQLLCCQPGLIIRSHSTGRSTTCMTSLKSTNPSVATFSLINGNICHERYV
In short: (§1)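 Competition binding on membrane preparations from PC-3 or MDA-MB-231 cells against ¹²⁵I-[Tyr⁴]-bombesin, with conjugates at 10 μM–10 pM. IC50 was taken as the concentration giving 50 % inhibition of tracer binding.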

[4] = biological target: T2, Gastrin-releasing peptide receptor; experiment: Displacement of 125 I- [Tyr4] from bombesin receptor 2 in human MDA-MB-231 cells assessed as inhibition by radioligand displacement assay; type: cell-based; in short: as §1
[5] = Cytotoxicity against human PC-3 cells assessed as inhibition of cell growth incubated for 72 hrs by CellTiter 96 aqueous assay; type: toxicity, cell-based
In short: (§2)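 PC-3 or MDA-MB-231 cells were treated the day after seeding with serial dilutions, from 2000 nM for conjugates and 100 nM for MMAE, for 72 h. Then the assay was stopped, or run 72 h more after a medium change (single) or re-treatment (double). Controls got 0.05 % DMSO. Read-out was MTS absorbance at 490 nm after 90 min. IC50 by non-linear regression; ≥2 experiments, triplicates.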

[6] = Cytotoxicity against human PC-3 cells assessed as inhibition of cell growth incubated with compound for 72 hrs followed by further incubated for 72 hrs (single treatment) by CellTiter 96 aqueous assay; type: toxicity, cell-based; in short: as §2
[7] = Cytotoxicity against human MDA-MB-231 cells assessed as inhibition of cell growth incubated for 72 hrs and followed by treated with compound continued incubation for further 72 hrs (double treatment) after retreatment of compound by CellTiter 96 aqueous assay; type: toxicity, cell-based; in short: as §2
[8] = Cytotoxicity against human PC-3 cells assessed as inhibition of cell growth incubated for 72 hrs and followed by treated with compound continued incubation for further 72 hrs (double treatment) after retreatment of compound by CellTiter 96 aqueous assay; type: toxicity, cell-based; in short: as §2
[9] = Cytotoxicity against human MDA-MB-231 cells assessed as inhibition of cell growth incubated with compound for 72 hrs followed by further incubated for 72 hrs (single treatment) by CellTiter 96 aqueous assay; type: toxicity, cell-based; in short: as §2
[10] = Cytotoxicity against human cells MDA-MB-231 assessed as inhibition of cell growth incubated for 72 hrs by CellTiter 96 aqueous assay; type: toxicity, cell-based; details: MDA-MB-231 cells; in short: as §2
[11] = biological target: T2, Gastrin-releasing peptide receptor; experiment: Displacement of 125 I- [Tyr4] from bombesin receptor 2 (unknown origin) assessed as inhibition by radioligand competitive binding assay

IC50 [1] [nM] | IC50 [2] [nM] | IC50 [3] [nM] | IC50 [4] [nM] | IC50 [11] [nM] | SMILES | IC50 at 72 h [5] [nM] | IC50 at 144 h [6] [nM] | IC50 at 144 h [7] [nM] | IC50 at 144 h [8] [nM] | IC50 at 144 h [9] [nM] | IC50 at 72 h [10] [nM]
> 10000 | 1.11 | – | – | – | CC(=O)N[C@H](Cc1ccccc1)C(=O)N[C@@H](CCC(N)=O)C(=O)N[C@@H](Cc1c[nH]c2ccccc12)C(=O)N[C@@H](C)C(=O)N[C@H](C(=O)NCC(=O)N[C@@H](Cc1c[nH]cn1)C(=O)N[C@@H](CC(C)C)[C@@H](O)CC(=O)N[C@@H](CC(C)C)C(N)=O)C(C)C | – | – | – | – | – | –
– | – | 101 | 97.4 | – | CCCC[C@H](NC(=O)[C@H](CC(C)C)NC(=O)[C@H](Cc1c[nH]cn1)NC(=O)CNC(=O)[C@@H](NC(=O)[C@H](C)NC(=O)[C@H](CC1=CNC2C=CC=CC12)NC(=O)[C@H](CCC(N)=O)NC(=O)[C@H](CC(N)=O)NC(=O)CCOCCOCCOCCOCCNC(=O)[C@H](CSC1CC(=O)N(CCCCCC(=O)N[C@@H](CCC(=O)O)C(=O)N[C@H](C(=O)N[C@@H](CCCNC(N)=O)C(=O)Nc2ccc(COC(=O)N(C)[C@H](C(=O)N[C@H](C(=O)N(C)[C@@H]([C@@H](C)CC)[C@@H](CC(=O)N3CCC[C@H]3[C@H](OC)[C@@H](C)C(=O)N[C@H](C)[C@@H](O)c3ccccc3)OC)C(C)C)C(C)C)cc2)C(C)C)C1=O)NC(C)=O)C(C)C)C(N)=O (stereo not given in full) (I: Ac-C[PEG4]NQ[Trp(3a,7a-dihydro)]AVGHL[Nle]-NH2 / II: EV[Cit][PABC][NMeV]V[Dil][Dolaproine]-X3; linker I:1-II:N via Hexanoyl(6-succinimido-3yl)) | 64.1 | 18.2 | 52.7 | 12.6 | 60.1 | 344
> 10000 | 3600 | – | – | 36.3 | CC(=O)N[C@@H](CS)C(=O)N[C@H](Cc1ccccc1)C(=O)N[C@@H](CCC(N)=O)C(=O)N[C@@H](Cc1c[nH]c2ccccc12)C(=O)N[C@@H](C)C(=O)N[C@H](C(=O)N(C)CC(=O)N[C@@H](Cc1c[nH]cn1)C(=O)N[C@@H](CC(C)C)[C@@H](O)CC(=O)N[C@@H](CC(C)C)C(N)=O)C(C)C | – | – | – | – | – | –
> 10000 | > 10000 | – | – | > 10000 | CCCC[C@H](NC(=O)C[C@H](O)[C@H](CC(C)C)NC(=O)[C@H](Cc1c[nH]cn1)NC(=O)CCNC(=O)[C@@H](NC(=O)[C@H](C)NC(=O)[C@H](Cc1c[nH]c2ccccc12)NC(=O)[C@H](CCC(N)=O)NC(=O)[C@@H](Cc1ccccc1)NC(C)=O)C(C)C)C(N)=O (Ac-[dF]QWAV[βAla]H[Sta][Nle]-NH2) | – | – | – | – | – | –

Further lines, the compound ahead of its results:

SMILES | IC50 [1] [nM] | IC50 [2] [nM] | IC50 [3] [nM] | IC50 [4] [nM] | IC50 [11] [nM] | IC50 at 72 h [5] [nM] | IC50 at 144 h [6] [nM] | IC50 at 144 h [7] [nM] | IC50 at 144 h [8] [nM] | IC50 at 144 h [9] [nM] | IC50 at 72 h [10] [nM]
CC(=O)N[C@@H](CS)C(=O)N[C@H](C(=O)N[C@@H](CC(C)C)[C@@H](O)CC(=O)N[C@H](Cc1ccccc1)C(=O)N[C@H](CCC(N)=O)C(=O)NCC(=O)N[C@@H](CC(C)C)C(=O)N[C@@H](C)C(=O)N[C@@H](Cc1c[nH]c2ccccc12)C(=O)N[C@@H](Cc1c[nH]cn1)C(N)=O)C(C)C | > 10000 | > 10000 | – | – | 4750 | – | – | – | – | – | –
CC(=O)N[C@H](Cc1ccccc1)C(=O)N[C@@H](CCC(N)=O)C(=O)N[C@@H](Cc1c[nH]c2ccccc12)C(=O)N[C@@H](C)C(=O)N[C@H](C(=O)NCC(=O)N[C@@H](Cc1c[nH]cn1)C(=O)N[C@@H](CC(C)C)[C@@H](O)CC(=O)N[C@@H](CC(C)C)C(=O)N[C@@H](CS)C(N)=O)C(C)C | > 10000 | 10.1 | – | – | > 10000 | – | – | – | – | – | –
CC[C@H](C)[C@@H]([C@@H](CC(=O)N1CCC[C@H]1[C@H](OC)[C@@H](C)C(=O)N[C@H](C)[C@@H](O)c1ccccc1)OC)N(C)C(=O)[C@@H](NC(=O)[C@H](C(C)C)N(C)C(=O)OCc1ccc(NC(=O)[C@H](CCCNC(N)=O)NC(=O)CNC(=O)[C@H](CCC(=O)O)NC(=O)CCCCCN2C(=O)CC(SC[C@H](NC(C)=O)C(=O)NCCOCCOCCOCCOCCC(=O)N[C@H](Cc3ccccc3)C(=O)N[C@@H](CCC(N)=O)C(=O)N[C@@H](CC3=CSC4C=CC=CC34)C(=O)N[C@@H](C)C(=O)N[C@H](C(=O)NCC(=O)N[C@@H](Cc3c[nH]cn3)C(=O)N[C@@H](CC(C)C)[C@@H](O)CC(=O)N[C@@H](CC(C)C)C(N)=O)C(C)C)C2=O)cc1)C(C)C (stereo not given in full) | – | – | 71.1 | 76.9 | – | 586 | 142 | 130 | 116 | 171 | 943
